# Published values from different studies.
# Each line is one published result; the experiments were not run side by side.
# DRD2: D(2) dopamine receptor (DRD2, Homo sapiens, UniProt P14416)
# SMARCA2: SWI/SNF-related matrix-associated actin-dependent regulator of chromatin subfamily A member 2 (SMARCA2, Homo sapiens, UniProt P51531)
# PADI2: Protein-arginine deiminase type-2 (PADI2, Homo sapiens, UniProt Q9Y2J8)
# BRAF V600E: Serine/threonine-protein kinase B-raf (BRAF, Homo sapiens, UniProt P15056, V600E)
# Map2k4: Dual specificity mitogen-activated protein kinase kinase 4 (Map2k4, Mus musculus, UniProt P47809)
# BPTF: Nucleosome-remodeling factor subunit BPTF (BPTF, Homo sapiens, UniProt Q12830)
SMILES,target,test,system,conditions,quantity,value
CC(C)c1ccccc1OCCOCC(O)CN1CCN(c2cccc(C(F)(F)F)c2)CC1 (stereo not shown),DRD2,"enzyme activity, inhibitor",,10 µM,inhibition,37.8%
CCC(/C=C1\CCn2c1nc(=O)c1cc(O)ccc12)CC,SMARCA2,"thermal stability, DSF",,100 µM,ΔTm,-0.28 °C
CC(C)(C)n1nnc([C@H](CCCNC(=N)CCl)NC(=O)c2ccccc2C(=O)O)n1,PADI2,"enzyme activity, inhibitor",,,kinact/KI,1000 M⁻¹ s⁻¹
CCC(C)/C=C1\CCn2c1nc(=O)c1c(Cl)cccc12 (stereo not shown),SMARCA2,"thermal stability, DSF",,100 µM,ΔTm,3.77 °C
N=C(CCl)NCCC[C@H](NC(=O)c1ccc(-c2ccccc2)cc1)c1nn[nH]n1,PADI2,"enzyme activity, inhibitor",,,kinact/KI,37.2 M⁻¹ s⁻¹
CC(=O)N[C@H]1CSSC[C@@H](C(=O)N[C@H](Cc2c[nH]c3ccccc23)C(N)=O)NC(=O)[C@@H](Cc2ccccc2)NC(=O)[C@H](CCCNC(=N)N)NC1=O,"Melanocortin receptor 3 (MC3R, Homo sapiens, UniProt P41968)","cAMP, agonist",HEK293,3 min,Emax,0%
N=C(CF)NCCC[C@H](NC(=O)c1ccccc1)c1nn[nH]n1,PADI2,"enzyme activity, inhibitor",,,kinact/KI,6.42 M⁻¹ s⁻¹
Cc1ncsc1-c1ccc(CNC(=O)[C@@H]2C[C@@H](O)CN2C(=O)[C@@H](NC(=O)C2(F)CC2)C(C)(C)C)c(OCCOCCOCCN2CCN(c3cc(-c4ccccc4O)nnc3N)CC2)c1,SMARCA2,"protein level, degrader",MV4-11,,Dmax,~65%
Cc1ccc(C(CS(=O)(=O)c2ccccc2)=NNC(N)=S)cc1,BRAF V600E,"enzyme activity, inhibitor, ATP luminescence",,1 µM,inhibition,69%
CC(C)(C)n1nnc([C@H](CCCNC(=N)CF)NC(=O)c2ccc(-c3ccccc3)cc2)n1,PADI2,"enzyme activity, inhibitor",,,kinact/KI,189 M⁻¹ s⁻¹
CCC(/C=C1\CCn2c1nc(=O)c1cc(OC)ccc12)CC,SMARCA2,"thermal stability, DSF",,100 µM,ΔTm,0.14 °C
Cc1cnc(Nc2ccc(OCCN3CCCC3)cc2)nc1Nc1cccc(S(=O)(=O)NC(C)(C)C)c1,SMARCA2,"thermal stability, DSF",,10 µM,ΔTm,-0.09 °C
Cc1ccc(C(CS(=O)(=O)c2ccccc2)=NNc2nc(C)c(N=Nc3ccccc3)s2)cc1,BRAF V600E,"enzyme activity, inhibitor, ATP luminescence",,10 nM,inhibition,26%
NCCCC[C@H](NC(=O)[C@@H]1CCCN1C(=O)[C@@H]1CSSC[C@H](NC(=O)CNC(=O)CNC(=O)CN)C(=O)N[C@@H](Cc2ccc(O)cc2)C(=O)N[C@@H](Cc2ccccc2)C(=O)N[C@@H](CCC(N)=O)C(=O)N[C@@H](CC(N)=O)C(=O)N1)C(=O)NCC(N)=O,"Vasopressin V2 receptor (AVPR2, Homo sapiens, UniProt P30518)","cAMP, agonist, TR-FRET",CHO-K1,,Emax,~100%
Nc1ncnc2occ(-c3ccc(NC(=O)Nc4cc(C(F)(F)F)ccc4F)cc3)c12,"Mitogen-activated protein kinase 4 (MAPK4, Homo sapiens, UniProt P31152)","cell-free assay, inhibitor",,20 µM,remaining signal,100%
Cc1ccc(N=Nc2sc(NN=C(CS(=O)(=O)c3ccccc3)c3ccc(C)cc3)nc2C)cc1,BRAF V600E,"enzyme activity, inhibitor, ATP luminescence",,1 µM,inhibition,73%
CC(C)(C)/C=C1\CCn2c1nc(=O)c1c(Cl)cccc12,SMARCA2,"thermal stability, DSF",,100 µM,ΔTm,-0.14 °C
Cc1ccc(Nc2nccc(N(C)c3ccc4c(C)n(C)nc4c3)n2)cc1S(N)(=O)=O,"Tyrosine-protein kinase Blk (Blk, Mus musculus, UniProt P16277)","enzyme activity, inhibitor",,10 µM,inhibition,73%
CCCOc1ccc(OC)c(F)c1C(=O)c1ccc(C(=O)N[C@@H]2CNC[C@H]2NC(=O)c2ccc3[nH]ncc3c2)cc1,Map2k4,"enzyme activity, inhibitor",,10 µM,remaining activity,120%
Cc1ccc(C(CS(=O)(=O)c2ccccc2)=NNc2nc(C)c(N=Nc3cccc(C)c3)s2)cc1,BRAF V600E,"enzyme activity, inhibitor, ATP luminescence",,10 nM,inhibition,35%
Oc1ccc(-c2nc(-c3ccncc3)c(-c3ccc(F)cc3)[nH]2)cc1,BPTF,"thermal stability, DSF",,10 µM,ΔTm,0.18 °C
CCN1CCCn2c1nc1c2c(=O)n(C)c(=O)n1C,"Adenosine receptor A3 (ADORA3, Homo sapiens, UniProt P0DMS8)","ligand displacement, radioligand",,"10 µM, cell membranes",inhibition,5%
N=C(CCl)NCCC[C@H](NC(=O)c1ccccc1C(=O)O)c1nn[nH]n1,PADI2,"enzyme activity, inhibitor",,,kinact/KI,162 M⁻¹ s⁻¹
CN(C)/C=C1\CCCn2c1nc(=O)c1c(Cl)cccc12,SMARCA2,"thermal stability, DSF",,100 µM,ΔTm,0.49 °C
C[S+]([O-])c1ccc(-c2nc(-c3ccncc3)c(-c3ccc(F)cc3)[nH]2)cc1 (stereo not shown),SMARCA2,"thermal stability, DSF",,10 µM,ΔTm,0.31 °C
Cc1ccc(C(CS(=O)(=O)c2ccccc2)=NNC2=NC(=O)C(=NNc3ccc(Cl)cc3)S2)cc1,BRAF V600E,"enzyme activity, inhibitor, ATP luminescence",,10 nM,inhibition,27%
CC(C)(C)C/C=C1\CCn2c1nc(=O)c1c(Cl)cccc12,SMARCA2,"thermal stability, DSF",,100 µM,ΔTm,1.61 °C
NC1=NCC(c2cccc3ccccc23)OC1 (stereo not shown),"Beta-secretase 1 (BACE1, Homo sapiens, UniProt P56817)","thermal stability, DSF",,"2.1 mM, pH 5.4",ΔTm,0.63 °C
NS(=O)(=O)c1ccc(Nc2nc(-c3ccc(F)cc3)c3ccccc3n2)cc1,BPTF,"binding, competition with immobilised ligand",,1 µM,remaining binding,63%
CC(C)(C)c1nc(-c2cccc(NS(=O)(=O)c3c(F)cccc3F)c2F)c(-c2ccnc(N)n2)s1,BRAF V600E,"enzyme activity, inhibitor, ATP luminescence",,0.1 µM,inhibition,58%
Cc1ccc(C(=O)Nc2ccc(CN3CCN(C)CC3)c(C(F)(F)F)c2)cc1C#Cc1cnc2cccnn12,"Epidermal growth factor receptor (EGFR, Homo sapiens, UniProt P00533, L858R)",cell-free assay,,23.5 nM,remaining signal,95%
NS(=O)(=O)c1ccc(CCNCc2ccc(-c3ccccc3F)o2)cc1,DRD2,"enzyme activity, inhibitor",,10 µM,inhibition,34.6%
Cc1ccc(C(CS(=O)(=O)c2ccccc2)=NN=C2N=C(c3ccc(C)cc3)CS2)cc1,BRAF V600E,"enzyme activity, inhibitor, ATP luminescence",,10 nM,inhibition,22%
CCC(/C=C1\CCn2c1nc(=O)c1ccc(Cl)cc12)CC,SMARCA2,"thermal stability, DSF",,100 µM,ΔTm,-2.09 °C
Cc1cnc(NC2CCOCC2)nc1-n1cnc(C(=O)NC(CN)c2cc(F)cc(Cl)c2)c1 (stereo not shown),Map2k4,"enzyme activity, inhibitor, radiometric",,1 µM,remaining activity,63%
CCC(/C=C1\CCCn2c1nc(=O)c1c(Cl)cccc12)CC,SMARCA2,"thermal stability, DSF",,100 µM,ΔTm,0.48 °C
Cc1ccc(NC(=O)c2ccc(C)c(C(F)(F)F)c2)cc1C#Cc1nn(C2CCC(O)CC2)c2ncnc(N)c12 (stereo not shown),"Epidermal growth factor receptor (EGFR, Homo sapiens, UniProt P00533, L858R/T790M)",cell-free assay,,10 µM,remaining signal,0%
